Laboratory results published in article PMC3228901 (Cancer research, 2011).

Experiments:
[1] = test system: methylated H3K4 in F9 embryonic teratocarcinoma cells; experiment: Histone H3 methylation in F9 cells, Western blotting; type: cell-based, mouse; details: for IC50: read-out: IC50 in F9 cells (histone H3K4 methylation), various concentrations
Summary of the method: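 F9 cells received 10 μM test compound for 24 h, plus a concentration series. Total histones were then extracted. Mono- and di-methylated H3K4, tri-methylated H3K4, di-methylated H3K9 and total histone H3 were probed by Western blot with specific antibodies. F9 cells given 50 nM LSD1 siRNA for 48 h served as comparison.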

[2] = biological target: recombinant human LSD1 protein (Homo sapiens, UniProt O60341); experiment: In vitro LSD1 demethylation assay, di-methylated H3K4 peptide, mass-spectrometry; type: biochemical; details: read-out: half maximal inhibitory concentration (IC50) for LSD1, 30 °C, 1 hour, MS peak areas
Summary of the method: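 GST-tagged human LSD1 was expressed in bacteria and purified; protein was also obtained commercially. The enzyme was incubated with di-methylated H3K4 peptide at 30 °C for 1 h, with test compound at 0–100 μM (0, 1, 2, 5, 10, 20, 50, 100 μM). Me1 and Me0 products were read by MALDI TOF/TOF MS. Conversion efficiency came from integrated product peak areas, and IC50 was fitted from conversion efficiency.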

NCCIT cells = experiment: Growth of NCCIT cells; type: cell-based, human; details: 50 μM, 30 hours
Summary of the method: (§1)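 Human pluripotent NCCIT and NTERA-2 cells, maintained in DMEM with 10% FBS, were exposed to 50 μM test compound for 30 h and growth assessed. Non-pluripotent HeLa, 293 and NIH3T3 cells were run under the same conditions.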

NIH 3T3 = experiment: Growth of NIH 3T3 cells; type: cell-based; details: even at relatively high concentrations (100–200 μM)
NTERA-2 cells = experiment: Growth of NTERA-2 cells; type: cell-based, human; details: 50 μM, 30 hours
Summary of the method: as §1

F9 cells [3] = experiment: Growth of F9 cells, cell numbers counted; type: cell-based, mouse; details: 50 μM, 30 hours
Summary of the method: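 F9 cells on gelatin-coated dishes in DMEM/10% FBS were treated with DMSO or 50 μM test compound for 30 h. Cells were then counted and expressed as percent of DMSO control. A separate concentration series was also run over 30 h.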

[4] = test system: CHRM4 and SCN3A gene expression in F9 cells; type: cell-based, mouse; details: 10 μM, 24 hours, quantitative RT-PCR
Summary of the method: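 F9 mouse teratocarcinoma cells, grown in DMEM with 10% FBS on 0.1% gelatin-coated dishes, exposed to 10 μM test compound for 24 h; dose series also run in F9 and HeLa cells. CHRM4 and SCN3A mRNA quantified by real-time RT-PCR. LSD1 siRNA-treated F9 cells served as comparison.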

293 = experiment: Growth of 293 cells; type: cell-based; details: even at relatively high concentrations (100–200 μM)
F9 cells [5] = experiment: Cell permeability assay in F9 cells, mass-spectrometry; type: in vitro ADME, mouse; details: 2 hours incubation, washed cells
Summary of the method: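 F9 cells exposed to test compound for 2 h, with DMSO as control, then extensively washed and lysed immediately. Lysate mixed with 4 volumes acetone at −20 °C for 6 h, precipitate removed by centrifugation, supernatant lyophilized and redissolved in methanol. Compound detected by mass spectrometry against pure compound and untreated-cell lysate as m/z references.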

HeLa = experiment: Growth of HeLa cells; type: cell-based; details: even at relatively high concentrations (100–200 μM)
mouse ES cells = experiment: Spherical growth of embryonic stem cells; type: cell-based; details: 50 μM, 30 hours
Summary of the method: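 Mouse ES cells, cultured on irradiated mouse embryonic fibroblasts in DMEM with 10% FBS, were treated with DMSO or 50 μM test compound for 30 h. Spherical colony growth was then examined.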

Row | IC50 [2] [µM] | presence of compound in F9 cells after exposure (F9 cells [5]) | Structure (SMILES) | effect on mono- and di-methylated H3K4 in F9 cells ([1]; 10 μM, 24 hours) | effect on tri-methylated H3K4 and di-methylated H3K9 in F9 cells ([1]; 10 μM, 24 hours) | IC50 [1] [µM] | growth of NCCIT cells (NCCIT cells) | growth inhibition of NIH 3T3 cells (NIH 3T3) | growth of NTERA-2 cells (NTERA-2 cells) | growth of F9 cells (F9 cells [3]) | activation of CHRM4 and SCN3A expression [4] | growth inhibition of 293 cells 293 | growth inhibition of HeLa cells (HeLa) | spherical growth of ES cells (mouse ES cells)
1 | 10.5 | readily found | N=C(N)c1ccc(C(=O)N2CCN(C(=O)c3cc(CN4CCN(C(=N)N)CC4)cc([N+](=O)[O-])c3)CC2)cc1 [CBB1003] | reproducible increase | very little effects | 5 to 10 | inhibited | did not display any significant growth inhibition | inhibited | significantly inhibit | led to the activation | did not display any significant growth inhibition | did not display any significant growth inhibition | substantial inhibition
2 | 5.27 | – | COC(=O)c1cc(CN2CCN(C(=N)N)CC2)cc(C(=O)N2CCN(C(=O)c3ccc(C(=N)N)cc3)CC2)c1 [CBB1007] | – | – | 1 to 5 | inhibited | did not display any significant growth inhibition | inhibited | significantly inhibit | – | did not display any significant growth inhibition | did not display any significant growth inhibition | substantial inhibition
